{"source": "ChEMBL document CHEMBL3797186", "about": "“Single Residue Substitutions That Confer Voltage-Gated Sodium Ion Channel Subtype Selectivity in the NaV1.7 Inhibitory Peptide GpTx-1” (J Med Chem, 2016)", "key": {"[1]": {"target": "Sodium channel protein type 9 subunit alpha (Homo sapiens, UniProt Q15858)", "sequence (Q15858 whole entry)": "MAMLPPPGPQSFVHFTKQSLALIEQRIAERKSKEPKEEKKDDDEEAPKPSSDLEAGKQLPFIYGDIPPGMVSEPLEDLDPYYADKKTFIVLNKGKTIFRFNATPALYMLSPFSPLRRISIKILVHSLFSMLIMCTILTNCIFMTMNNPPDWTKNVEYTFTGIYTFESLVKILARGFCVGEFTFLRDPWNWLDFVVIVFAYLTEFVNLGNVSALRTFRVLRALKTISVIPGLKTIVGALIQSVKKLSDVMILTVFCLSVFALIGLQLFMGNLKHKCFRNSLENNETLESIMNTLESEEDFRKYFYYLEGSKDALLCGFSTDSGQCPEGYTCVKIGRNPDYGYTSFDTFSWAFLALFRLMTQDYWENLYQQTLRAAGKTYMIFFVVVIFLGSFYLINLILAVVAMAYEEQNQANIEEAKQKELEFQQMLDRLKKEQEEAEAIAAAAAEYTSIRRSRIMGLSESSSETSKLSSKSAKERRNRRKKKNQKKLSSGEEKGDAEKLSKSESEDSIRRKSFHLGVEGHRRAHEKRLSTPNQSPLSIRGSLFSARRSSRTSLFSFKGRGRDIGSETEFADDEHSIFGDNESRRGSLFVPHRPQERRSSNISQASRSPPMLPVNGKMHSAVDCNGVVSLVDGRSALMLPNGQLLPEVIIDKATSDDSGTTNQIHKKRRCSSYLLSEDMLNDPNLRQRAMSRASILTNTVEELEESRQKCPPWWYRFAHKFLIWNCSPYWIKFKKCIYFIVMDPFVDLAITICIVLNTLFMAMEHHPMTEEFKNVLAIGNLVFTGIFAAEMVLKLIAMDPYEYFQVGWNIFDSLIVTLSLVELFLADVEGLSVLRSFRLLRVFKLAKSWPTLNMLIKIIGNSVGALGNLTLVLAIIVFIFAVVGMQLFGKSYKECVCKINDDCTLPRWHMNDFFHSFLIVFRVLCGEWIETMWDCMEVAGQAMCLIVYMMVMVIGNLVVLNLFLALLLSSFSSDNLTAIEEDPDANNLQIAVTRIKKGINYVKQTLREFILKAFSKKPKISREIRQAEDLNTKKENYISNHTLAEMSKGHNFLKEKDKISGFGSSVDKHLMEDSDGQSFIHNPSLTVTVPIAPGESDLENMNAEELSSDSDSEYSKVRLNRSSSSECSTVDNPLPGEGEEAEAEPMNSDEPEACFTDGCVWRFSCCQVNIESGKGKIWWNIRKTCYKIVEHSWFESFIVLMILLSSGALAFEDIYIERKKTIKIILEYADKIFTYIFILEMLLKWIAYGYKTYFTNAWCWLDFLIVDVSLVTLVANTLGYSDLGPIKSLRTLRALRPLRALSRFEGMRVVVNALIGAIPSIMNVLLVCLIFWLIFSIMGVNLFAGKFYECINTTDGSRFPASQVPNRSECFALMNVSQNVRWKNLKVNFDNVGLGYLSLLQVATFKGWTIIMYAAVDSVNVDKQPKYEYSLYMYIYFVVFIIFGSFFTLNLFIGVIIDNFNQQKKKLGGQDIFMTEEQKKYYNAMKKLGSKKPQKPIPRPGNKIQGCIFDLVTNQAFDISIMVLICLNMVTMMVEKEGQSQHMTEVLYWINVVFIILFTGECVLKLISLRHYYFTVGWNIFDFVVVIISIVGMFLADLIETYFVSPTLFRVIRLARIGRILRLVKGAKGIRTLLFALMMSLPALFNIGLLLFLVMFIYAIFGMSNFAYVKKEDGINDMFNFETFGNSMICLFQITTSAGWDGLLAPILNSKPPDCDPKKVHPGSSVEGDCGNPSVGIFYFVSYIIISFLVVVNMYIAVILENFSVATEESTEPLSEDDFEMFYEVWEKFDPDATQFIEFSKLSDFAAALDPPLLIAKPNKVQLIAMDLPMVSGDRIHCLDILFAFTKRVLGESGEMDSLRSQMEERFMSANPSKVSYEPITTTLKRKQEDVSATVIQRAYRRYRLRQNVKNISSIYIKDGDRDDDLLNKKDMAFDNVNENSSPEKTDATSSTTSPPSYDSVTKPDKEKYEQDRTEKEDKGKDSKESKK", "experiment": "Inhibition of human Nav1.7 expressed in HEK293 cells assessed as inward peak current by ion-works quattro patch clamp electrophysiology method", "type": "cell-based"}, "[2]": {"target": "Sodium channel protein type 5 subunit alpha (Homo sapiens, UniProt Q14524)", "sequence (Q14524 whole entry)": "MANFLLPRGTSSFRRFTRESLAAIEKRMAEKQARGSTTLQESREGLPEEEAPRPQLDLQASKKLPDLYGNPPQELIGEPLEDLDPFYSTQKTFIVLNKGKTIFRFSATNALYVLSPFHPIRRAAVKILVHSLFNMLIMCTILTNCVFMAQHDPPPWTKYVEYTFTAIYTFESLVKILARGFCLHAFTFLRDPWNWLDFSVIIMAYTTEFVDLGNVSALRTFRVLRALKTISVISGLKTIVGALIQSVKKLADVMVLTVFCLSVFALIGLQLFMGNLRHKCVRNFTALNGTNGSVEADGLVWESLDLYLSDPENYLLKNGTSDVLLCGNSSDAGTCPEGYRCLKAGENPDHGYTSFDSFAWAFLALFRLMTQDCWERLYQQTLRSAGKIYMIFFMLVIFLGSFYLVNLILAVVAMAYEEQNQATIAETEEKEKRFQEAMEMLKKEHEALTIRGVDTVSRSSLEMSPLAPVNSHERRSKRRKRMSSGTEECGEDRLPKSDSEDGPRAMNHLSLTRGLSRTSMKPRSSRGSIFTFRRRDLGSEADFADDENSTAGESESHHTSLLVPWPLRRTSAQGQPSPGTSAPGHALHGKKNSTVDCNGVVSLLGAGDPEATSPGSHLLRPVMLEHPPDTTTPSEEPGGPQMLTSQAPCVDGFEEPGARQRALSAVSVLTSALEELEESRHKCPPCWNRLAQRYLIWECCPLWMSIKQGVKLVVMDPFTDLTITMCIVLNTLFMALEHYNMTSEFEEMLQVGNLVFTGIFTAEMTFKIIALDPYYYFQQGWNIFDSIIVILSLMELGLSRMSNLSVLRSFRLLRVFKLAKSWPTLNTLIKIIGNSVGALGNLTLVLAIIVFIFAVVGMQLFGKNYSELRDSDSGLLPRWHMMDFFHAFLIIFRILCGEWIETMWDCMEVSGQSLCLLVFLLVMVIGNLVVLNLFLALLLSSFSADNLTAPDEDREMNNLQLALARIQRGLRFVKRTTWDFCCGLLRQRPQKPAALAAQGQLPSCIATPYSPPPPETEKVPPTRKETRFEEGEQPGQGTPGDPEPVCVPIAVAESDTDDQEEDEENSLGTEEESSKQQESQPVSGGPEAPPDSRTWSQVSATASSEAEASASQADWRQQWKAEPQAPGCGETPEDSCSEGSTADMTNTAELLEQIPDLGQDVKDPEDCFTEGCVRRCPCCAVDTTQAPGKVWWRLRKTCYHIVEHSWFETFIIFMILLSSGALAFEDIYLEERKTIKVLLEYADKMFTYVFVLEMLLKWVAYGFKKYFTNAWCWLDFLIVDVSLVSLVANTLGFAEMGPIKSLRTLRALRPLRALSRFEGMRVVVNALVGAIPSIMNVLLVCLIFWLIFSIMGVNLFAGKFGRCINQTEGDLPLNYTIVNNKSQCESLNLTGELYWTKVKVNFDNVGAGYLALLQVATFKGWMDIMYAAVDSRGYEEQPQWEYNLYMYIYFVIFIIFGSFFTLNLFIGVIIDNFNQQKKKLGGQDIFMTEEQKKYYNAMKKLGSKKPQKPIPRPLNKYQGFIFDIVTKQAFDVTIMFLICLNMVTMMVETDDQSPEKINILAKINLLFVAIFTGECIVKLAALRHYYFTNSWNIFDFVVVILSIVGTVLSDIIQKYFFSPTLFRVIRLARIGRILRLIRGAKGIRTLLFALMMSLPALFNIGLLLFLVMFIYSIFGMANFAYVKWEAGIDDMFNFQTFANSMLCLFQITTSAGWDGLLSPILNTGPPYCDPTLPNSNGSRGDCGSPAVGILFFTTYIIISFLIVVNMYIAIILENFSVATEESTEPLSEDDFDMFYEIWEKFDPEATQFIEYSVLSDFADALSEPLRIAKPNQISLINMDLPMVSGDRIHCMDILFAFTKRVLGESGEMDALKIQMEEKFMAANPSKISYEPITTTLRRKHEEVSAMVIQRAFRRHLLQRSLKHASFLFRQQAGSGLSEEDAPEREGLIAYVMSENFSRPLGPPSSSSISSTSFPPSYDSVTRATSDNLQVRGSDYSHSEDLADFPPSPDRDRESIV", "experiment": "Inhibition of human Nav1.5 expressed in HEK293 cells assessed as inward peak current by ion-works quattro patch clamp electrophysiology method", "type": "cell-based", "summary_of_the_method": "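Stable HEK293 line expressing human NaV1.5, recorded by population patch clamp on the IonWorks Quattro.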"}}, "note": "Positions of bridges follow the written chain, without caps; N, C: chain ends. Non-standard residues stand in square brackets, D forms with d. Residues, ends and D or L forms follow the SMILES beside them. 1Nal = N[C@@H](Cc1cccc2ccccc12)C(=O)O", "data": [{"smiles": "CC[C@H](C)[C@@H]1NC(=O)[C@@H]2CSSC[C@@H]3NC(=O)[C@H](C(C)C)NC(=O)[C@H](CC(C)C)NC(=O)[C@H](CC(N)=O)NC(=O)[C@@H]4CCCN4C(=O)[C@H](CCCNC(=N)N)NC(=O)[C@H](CSSC[C@H](NC(=O)[C@@H](N)CC(=O)O)C(=O)N[C@@H](CCCCN)C(=O)NCC(=O)N[C@@H](Cc4ccccc4)C(=O)N[C@@H](CCSC)C(=O)N[C@@H](CCCNC(=N)N)C(=O)N[C@@H](CCCCN)C(=O)N2)NC(=O)[C@H](CSSC[C@@H](C(=O)N[C@@H](CCCCN)C(=O)N[C@@H](Cc2ccc(O)cc2)C(=O)N[C@H](C(=O)N[C@@H](Cc2ccccc2)C(N)=O)C(C)C)NC(=O)[C@H](Cc2c[nH]c4ccccc24)NC(=O)[C@H](CCCCN)NC(=O)[C@H](Cc2cnc[nH]2)NC(=O)[C@H]([C@@H](C)O)NC(=O)[C@H](CCCNC(=N)N)NC(=O)[C@H](CO)NC3=O)NC(=O)[C@H](CCCCN)NC(=O)[C@H](CC(=O)O)NC(=O)[C@H](CC(N)=O)NC(=O)[C@H](CC(=O)O)NC(=O)[C@@H]2CCCN2C1=O", "note": "(H-DCKGFMRKCIPDNDKCCRPNLVCSRTHKWCKYVF-NH2; disulfide 2-17, 9-23, 16-30)", "values": [{"measurement": "IC50", "setting": "[1]", "value": 120, "unit": "nM"}, {"measurement": "IC50", "setting": "[2]", "value": "> 5000", "unit": "nM"}]}, {"smiles": "CC[C@H](C)[C@@H]1NC(=O)[C@@H]2CSSC[C@@H]3NC(=O)[C@H](C(C)C)NC(=O)[C@H](CC(C)C)NC(=O)[C@H](CC(N)=O)NC(=O)[C@@H]4CCCN4C(=O)[C@H](CCCNC(=N)N)NC(=O)[C@H](CSSC[C@H](NC(=O)[C@@H](N)Cc4cccc5ccccc45)C(=O)N[C@@H](CC(C)C)C(=O)NCC(=O)N[C@@H](Cc4ccccc4)C(=O)N[C@@H](CCSC)C(=O)N[C@@H](CCCNC(=N)N)C(=O)N[C@@H](CCCCN)C(=O)N2)NC(=O)[C@H](CSSC[C@@H](C(=O)N[C@@H](CCCCN)C(=O)N[C@@H](Cc2ccc(O)cc2)C(=O)N[C@H](C(=O)N[C@@H](Cc2ccccc2)C(N)=O)C(C)C)NC(=O)[C@H](Cc2c[nH]c4ccccc24)NC(=O)[C@H](CCCCN)NC(=O)[C@H](Cc2c[nH]cn2)NC(=O)[C@H]([C@@H](C)O)NC(=O)[C@H](CCCNC(=N)N)NC(=O)[C@H](CO)NC3=O)NC(=O)[C@H](CCCCN)NC(=O)[C@H](CC(=O)O)NC(=O)[C@H](CC(N)=O)NC(=O)[C@H](CC(=O)O)NC(=O)[C@@H]2CCCN2C1=O", "note": "(H-[1Nal]CLGFMRKCIPDNDKCCRPNLVCSRTHKWCKYVF-NH2; disulfide 2-17, 9-23, 16-30)", "values": [{"measurement": "IC50", "setting": "[1]", "value": 100, "unit": "nM"}, {"measurement": "IC50", "setting": "[2]", "value": "> 5000", "unit": "nM"}]}, {"smiles": "CC[C@H](C)[C@@H]1NC(=O)[C@@H]2CSSC[C@@H]3NC(=O)[C@H](C(C)C)NC(=O)[C@H](CC(C)C)NC(=O)[C@H](CC(N)=O)NC(=O)[C@@H]4CCCN4C(=O)[C@H](CCCNC(=N)N)NC(=O)[C@H](CSSC[C@H](NC(=O)[C@@H](N)CC(=O)O)C(=O)N[C@@H](CC(C)C)C(=O)NCC(=O)N[C@@H](Cc4ccccc4)C(=O)N[C@@H](CCSC)C(=O)N[C@@H](CCCNC(=N)N)C(=O)N[C@@H](CCCCN)C(=O)N2)NC(=O)[C@H](CSSC[C@@H](C(=O)N[C@@H](CCCCN)C(N)=O)NC(=O)[C@H](Cc2c[nH]c4ccccc24)NC(=O)[C@H](CCCCN)NC(=O)[C@H](Cc2cnc[nH]2)NC(=O)[C@H]([C@@H](C)O)NC(=O)[C@H](CCCNC(=N)N)NC(=O)[C@H](CO)NC3=O)NC(=O)[C@H](CCCCN)NC(=O)[C@H](CC(=O)O)NC(=O)[C@H](CC(N)=O)NC(=O)[C@H](CC(=O)O)NC(=O)[C@@H]2CCCN2C1=O", "note": "(H-DCLGFMRKCIPDNDKCCRPNLVCSRTHKWCK-NH2; disulfide 2-17, 9-23, 16-30)", "values": [{"measurement": "IC50", "setting": "[1]", "value": "> 5000", "unit": "nM"}, {"measurement": "IC50", "setting": "[2]", "value": "> 5000", "unit": "nM"}]}, {"smiles": "CC[C@H](C)[C@@H]1NC(=O)[C@@H]2CSSC[C@@H]3NC(=O)[C@H](C(C)C)NC(=O)[C@H](CC(C)C)NC(=O)[C@H](CC(N)=O)NC(=O)[C@@H]4CCCN4C(=O)[C@H](CCCNC(=N)N)NC(=O)[C@H](CSSC[C@H](NC(=O)[C@@H](N)CC(=O)O)C(=O)N[C@@H](CC(C)C)C(=O)NCC(=O)N[C@@H](Cc4ccccc4)C(=O)N[C@@H](CCSC)C(=O)N[C@@H](CCCNC(=N)N)C(=O)N[C@@H](CCCCN)C(=O)N2)NC(=O)[C@H](CSSC[C@@H](C(=O)N[C@@H](CCCNC(=N)N)C(=O)N[C@@H](Cc2ccc(O)cc2)C(=O)N[C@H](C(=O)N[C@@H](Cc2ccccc2)C(N)=O)C(C)C)NC(=O)[C@H](Cc2c[nH]c4ccccc24)NC(=O)[C@H](CCCCN)NC(=O)[C@H](Cc2cnc[nH]2)NC(=O)[C@H]([C@@H](C)O)NC(=O)[C@H](CCCNC(=N)N)NC(=O)[C@H](CO)NC3=O)NC(=O)[C@H](CCCCN)NC(=O)[C@H](CC(=O)O)NC(=O)[C@H](CC(N)=O)NC(=O)[C@H](CC(=O)O)NC(=O)[C@@H]2CCCN2C1=O", "note": "(H-DCLGFMRKCIPDNDKCCRPNLVCSRTHKWCRYVF-NH2; disulfide 2-17, 9-23, 16-30)", "values": [{"measurement": "IC50", "setting": "[1]", "value": 950, "unit": "nM"}, {"measurement": "IC50", "setting": "[2]", "value": "> 5000", "unit": "nM"}]}, {"smiles": "CC[C@H](C)[C@@H]1NC(=O)[C@@H]2CSSC[C@@H]3NC(=O)[C@H](C(C)C)NC(=O)[C@H](CC(C)C)NC(=O)[C@H](CC(N)=O)NC(=O)[C@@H]4CCCN4C(=O)[C@H](CCCNC(=N)N)NC(=O)[C@H](CSSC[C@H](NC(=O)[C@@H](N)CC(=O)O)C(=O)N[C@@H](CC(C)C)C(=O)NCC(=O)N[C@@H](Cc4ccccc4)C(=O)N[C@@H](CCSC)C(=O)N[C@@H](CCCNC(=N)N)C(=O)N[C@@H](CCCCN)C(=O)N2)NC(=O)[C@H](CSSC[C@@H](C(=O)N[C@@H](CCCCN)C(=O)N[C@@H](Cc2ccc(O)cc2)C(=O)N[C@H](C(=O)N[C@@H](Cc2ccccc2)C(N)=O)C(C)C)NC(=O)[C@H](Cc2c[nH]c4ccccc24)NC(=O)[C@H](CCCNC(=N)N)NC(=O)[C@H](Cc2cnc[nH]2)NC(=O)[C@H]([C@@H](C)O)NC(=O)[C@H](CCCNC(=N)N)NC(=O)[C@H](CO)NC3=O)NC(=O)[C@H](CCCCN)NC(=O)[C@H](CC(=O)O)NC(=O)[C@H](CC(N)=O)NC(=O)[C@H](CC(=O)O)NC(=O)[C@@H]2CCCN2C1=O", "values": [{"measurement": "IC50", "setting": "[1]", "value": 90, "unit": "nM"}, {"measurement": "IC50", "setting": "[2]", "value": "> 5000", "unit": "nM"}]}, {"smiles": "CC[C@H](C)[C@@H]1NC(=O)[C@@H]2CSSC[C@@H]3NC(=O)[C@H](C(C)C)NC(=O)[C@H](CC(C)C)NC(=O)[C@H](CC(N)=O)NC(=O)[C@@H]4CCCN4C(=O)[C@H](CCCNC(=N)N)NC(=O)[C@H](CSSC[C@H](NC(=O)[C@@H](N)CC(=O)O)C(=O)N[C@@H](CC(C)C)C(=O)NCC(=O)N[C@@H](Cc4ccccc4)C(=O)N[C@@H](CCSC)C(=O)N[C@@H](CCCNC(=N)N)C(=O)N[C@@H](CCCCN)C(=O)N2)NC(=O)[C@H](CSSC[C@@H](C(=O)N[C@@H](CCCCN)C(=O)N[C@@H](Cc2ccc(O)cc2)C(=O)N[C@H](C(=O)N[C@@H](Cc2ccccc2)C(N)=O)C(C)C)NC(=O)[C@H](CCCNC(=N)N)NC(=O)[C@H](CCCCN)NC(=O)[C@H](Cc2cnc[nH]2)NC(=O)[C@H]([C@@H](C)O)NC(=O)[C@H](CCCNC(=N)N)NC(=O)[C@H](CO)NC3=O)NC(=O)[C@H](CCCCN)NC(=O)[C@H](CC(=O)O)NC(=O)[C@H](CC(N)=O)NC(=O)[C@H](CC(=O)O)NC(=O)[C@@H]2CCCN2C1=O", "note": "(H-DCLGFMRKCIPDNDKCCRPNLVCSRTHKRCKYVF-NH2; disulfide 2-17, 9-23, 16-30)", "values": [{"measurement": "IC50", "setting": "[1]", "value": "> 5000", "unit": "nM"}, {"measurement": "IC50", "setting": "[2]", "value": "> 5000", "unit": "nM"}]}, {"smiles": "CC[C@@H](C)[C@H]1NC(=O)[C@H]2CSSC[C@@H]3NC(=O)[C@@H](C(C)C)NC(=O)[C@H](CC(C)C)NC(=O)[C@@H](CC(N)=O)NC(=O)[C@@H]4CCCN4C(=O)[C@H](CCCNC(=N)N)NC(=O)[C@H](CSSC[C@H](NC(=O)[C@@H](CC(=O)O)NC(=O)[C@@H](C)N)C(=O)N[C@@H](CC(C)C)C(=O)NCC(=O)N[C@@H](Cc4ccccc4)C(=O)N[C@H](CCSC)C(=O)N[C@@H](CCCNC(=N)N)C(=O)N[C@@H](CCCCN)C(=O)N2)NC(=O)[C@@H](CSSC[C@@H](C(=O)N[C@@H](CCCCN)C(=O)N[C@@H](Cc2ccc(O)cc2)C(=O)N[C@H](C(=O)N[C@@H](Cc2ccccc2)C(N)=O)C(C)C)NC(=O)[C@@H](Cc2c[nH]c4ccccc24)NC(=O)[C@H](CCCCN)NC(=O)[C@H](Cc2cnc[nH]2)NC(=O)[C@@H]([C@H](C)O)NC(=O)[C@@H](CCCNC(=N)N)NC(=O)[C@H](CO)NC3=O)NC(=O)[C@@H](CCCCN)NC(=O)[C@H](CC(=O)O)NC(=O)[C@@H](CC(N)=O)NC(=O)[C@H](CC(=O)O)NC(=O)[C@@H]2CCCN2C1=O", "values": [{"measurement": "IC50", "setting": "[1]", "value": 370, "unit": "nM"}, {"measurement": "IC50", "setting": "[2]", "value": "> 5000", "unit": "nM"}]}, {"smiles": "CC[C@H](C)[C@@H]1NC(=O)[C@@H]2CSSC[C@@H]3NC(=O)[C@H](C(C)C)NC(=O)[C@H](CC(C)C)NC(=O)[C@H](CC(N)=O)NC(=O)[C@@H]4CCCN4C(=O)[C@H](CCCNC(=N)N)NC(=O)[C@H](CSSC[C@H](NC(=O)[C@@H](N)CC(=O)O)C(=O)N[C@@H](CC(C)C)C(=O)NCC(=O)N[C@@H](Cc4ccccc4)C(=O)N[C@@H](CCSC)C(=O)N[C@@H](CCCNC(=N)N)C(=O)N[C@@H](CCCCN)C(=O)N2)NC(=O)[C@H](CSSC[C@@H](C(=O)N[C@@H](CCCCN)C(=O)N[C@@H](Cc2ccc(O)cc2)C(=O)N[C@H](C(=O)N[C@@H](Cc2ccccc2)C(N)=O)C(C)C)NC(=O)[C@H](Cc2c[nH]c4ccccc24)NC(=O)[C@H](CCCCN)NC(=O)[C@H](Cc2cnc[nH]2)NC(=O)[C@H]([C@@H](C)O)NC(=O)[C@H](CCCNC(=N)N)NC(=O)[C@H](CO)NC3=O)NC(=O)[C@H](CCCCN)NC(=O)[C@H](CC(=O)O)NC(=O)[C@H](CC(N)=O)NC(=O)[C@H](CCC(=O)O)NC(=O)[C@@H]2CCCN2C1=O", "note": "(H-DCLGFMRKCIPENDKCCRPNLVCSRTHKWCKYVF-NH2; disulfide 2-17, 9-23, 16-30)", "values": [{"measurement": "IC50", "setting": "[1]", "value": 280, "unit": "nM"}, {"measurement": "IC50", "setting": "[2]", "value": "> 5000", "unit": "nM"}]}]}
